Measurements: ChEMBL document CHEMBL4311965, “Antimicrobial activity of amphipathic α,α-disubstituted β-amino amide derivatives against ESBL - CARBA producing multi-resistant bacteria; effect of halogenation, lipophilicity and cationic character” (Eur J Med Chem, 2019)
≈ marks a conversion by molar mass, not a printed value.

Key:
[1] = tested on: Enterococcus faecium; experiment: Antibacterial activity against multidrug-resistant Enterococcus faecium 50758899 cultured in BHIB medium assessed as reduction in bacterial growth incubated for 24 hrs by microdilution susceptibility test; assay type: functional; details: Enterococcus faecium, 50758899, 24 h
Method in brief: (§1)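 Enterococci grown in Brain Heart Infusion broth, otherwise broth microdilution per CLSI M07-A9 (modified). Concentrated DMSO stocks kept at r.t. and diluted in double-distilled water, final DMSO <1%. Inoculum 1–1.2 x 10⁶ cells/mL mixed 1:1 with compound. 37 °C, 24 h, four parallels. OD₆₀₀ read-out, lowest concentration with no growth.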

[2] = tested on: HepG2; experiment: Cytotoxicity against human HepG2 cells assessed as reduction in cell viability incubated for 4 hrs by CellTiter 96 Aqueous One Solution Reagent based assay; details: HepG2, 4 h
Method in brief: (§2)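 HepG2 and MRC-5 cells seeded at 35 000 and 15 000 cells/well respectively, then held overnight at 37 °C, 5% CO₂. Compounds in serum-free MEM Earle's applied for 4 h. MTS reagent (CellTiter 96 AQueous One) added for a further 1 h, absorbance read at 485 nm. Survival expressed relative to medium (negative) and Triton X-100 (positive) controls.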

[3] = tested on: Staphylococcus aureus; experiment: Antibacterial activity against Staphylococcus aureus ATCC 9144 cultured in MHB medium assessed as no bacterial growth incubated at 37 degC for 24 hrs by microdilution susceptibility test; assay type: functional; details: ATCC 9144, 24 h
Method in brief: (§3)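 Broth microdilution per CLSI M07-A9 with modifications. Inoculum about 2.5–3 x 10⁴ cells/mL in Mueller-Hinton broth, mixed 1:1 with test derivative. DMSO stocks diluted in double-distilled water, final DMSO <1%. Incubation 24 h at 37 °C (20 °C for C. glutamicum). Growth and sterility controls included; oxytetracycline reference.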

[4] = tested on: Pseudomonas aeruginosa; experiment: Antibacterial activity against multidrug-resistant Pseudomonas aeruginosa 50692520 producing Verona integron encoded metallo beta-lactamse cultured in MHB medium assessed as reduction in bacterial growth incubated for 24 hrs by microdilution susceptibility test; assay type: functional; details: Pseudomonas aeruginosa, 50692520, 24 h
Method in brief: (§4)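 Broth microdilution per CLSI M07-A9 (modified). Working solutions made from concentrated DMSO stocks kept at r.t., diluted in double-distilled water, final DMSO <1%. Inoculum 1–1.2 x 10⁶ cells/mL in Mueller-Hinton broth, mixed 1:1 with compound. 37 °C, 24 h, four parallels. Read as OD₆₀₀. Where precipitation left residual OD, the point of major OD decrease was taken as the inhibitory concentration.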

[5] = tested on: Enterococcus faecium; experiment: Antibacterial activity against multidrug-resistant Enterococcus faecium 50901530 cultured in BHIB medium assessed as reduction in bacterial growth incubated for 24 hrs by microdilution susceptibility test; assay type: functional; details: Enterococcus faecium, 50901530, 24 h; method in brief: as §1
[6] = tested on: Escherichia coli; experiment: Antibacterial activity against Escherichia coli ATCC 25922 cultured in MHB medium assessed as no bacterial growth incubated at 37 degC for 24 hrs by microdilution susceptibility test; assay type: functional; details: ATCC 25922, 24 h; method in brief: as §3
[7] = tested on: Escherichia coli; experiment: Antibacterial activity against multidrug-resistant Escherichia coli 50676002 producing New Delhi metallo-beta-lactamase-1 cultured in MHB medium assessed as reduction in bacterial growth incubated for 24 hrs by microdilution susceptibility test; assay type: functional; details: Escherichia coli, 50676002, 24 h; method in brief: as §4
[8] = tested on: Staphylococcus aureus; experiment: Antibacterial activity against multidrug-resistant Staphylococcus aureus NCTC 10442 cultured in MHB medium assessed as reduction in bacterial growth incubated for 24 hrs by microdilution susceptibility test; assay type: functional; details: NCTC 10442, 24 h; method in brief: as §4
[9] = tested on: Staphylococcus aureus; experiment: Antibacterial activity against multidrug-resistant Staphylococcus aureus 85/2082 cultured in MHB medium assessed as reduction in bacterial growth incubated for 24 hrs by microdilution susceptibility test; assay type: functional; details: 85/2082, 24 h; method in brief: as §4
[10] = Drug metabolism in Sprague-Dawley rat liver microsomes assessed as CYP450-mediated N-(2-aminoethyl)-2-(aminomethyl)-2-[(4-fluoro-5,6-dihydroxy-5,6-dihydronaphthalen-1-yl)methyl]-3-(4-fluoro-1-naphthyl)propanamide formation incubated up to 3 hrs in presence of NADPH regenerating system by RP-HPLC-MS analysis; assay type: ADME
Method in brief: (§5)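 Substrate at 1 µL of 100 µM aqueous stock in 100 mM potassium phosphate, pH 7.4, with NADPH regenerating system. Pooled male Sprague–Dawley rat liver microsomes (20 mg/mL stock) added, then incubated at 37 °C. Sampled at 0–180 min and quenched with cold methanol containing propranolol internal standard. Analysed by RP-HPLC–HRMS in positive ESI mode. Metabolites confirmed by HCD MS2. Triplicate incubations.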

[11] = Aqueous solubility of the compound in DMSO; assay type: physicochemical
[12] = tested on: Enterococcus faecium; experiment: Antibacterial activity against multidrug-resistant Enterococcus faecium K36-18 cultured in BHIB medium assessed as reduction in bacterial growth incubated for 24 hrs by microdilution susceptibility test; assay type: functional; details: K36-18, 24 h; method in brief: as §1
[13] = tested on: Enterococcus faecium; experiment: Antibacterial activity against multidrug-resistant Enterococcus faecium TUH50-22 cultured in BHIB medium assessed as reduction in bacterial growth incubated for 24 hrs by microdilution susceptibility test; assay type: functional; details: TUH50-22, 24 h; method in brief: as §1
[14] = tested on: Pseudomonas aeruginosa; experiment: Antibacterial activity against multidrug-resistant Pseudomonas aeruginosa K34-7 producing Verona integron encoded metallo beta-lactamse-2 cultured in MHB medium assessed as reduction in bacterial growth incubated for 24 hrs by microdilution susceptibility test; assay type: functional; details: K34-7, 24 h; method in brief: as §4
[15] = Drug metabolism in Sprague-Dawley rat liver microsomes assessed as CYP450-mediated deaminated form of N-(2-aminoethyl)-2-(aminomethyl)-3-(4-fluoro-1-naphthyl)-2-[(4-fluoro-1-naphthyl)methyl]propanamide metabolite formation incubated up to 3 hrs in presence of NADPH regenerating system by RP-HPLC-MS analysis; assay type: ADME; method in brief: as §5
[16] = tested on: Klebsiella pneumoniae; experiment: Antibacterial activity against multidrug-resistant Klebsiella pneumoniae 50667959 producing Verona integron encoded metallo beta-lactamse-1 cultured in MHB medium assessed as reduction in bacterial growth incubated for 24 hrs by microdilution susceptibility test; assay type: functional; details: Klebsiella pneumoniae, 50667959, 24 h; method in brief: as §4
[17] = tested on: Acinetobacter baumannii; experiment: Antibacterial activity against multidrug-resistant Acinetobacter baumannii K63-58 producing oxcillinase-23 cultured in MHB medium assessed as reduction in bacterial growth incubated for 24 hrs by microdilution susceptibility test; assay type: functional; details: K63-58, 24 h; method in brief: as §4
[18] = tested on: Staphylococcus aureus; experiment: Antibacterial activity against multidrug-resistant Staphylococcus aureus N315 cultured in MHB medium assessed as reduction in bacterial growth incubated for 24 hrs by microdilution susceptibility test; assay type: functional; details: N315, 24 h; method in brief: as §4
[19] = tested on: MRC5; experiment: Cytotoxicity against human MRC5 cells assessed as reduction in cell viability incubated for 4 hrs by CellTiter 96 Aqueous One Solution Reagent based assay; details: MRC5, 4 h; method in brief: as §2

NCCNC(=O)C(CN)(Cc1ccc(F)c2ccccc12)Cc1ccc(F)c2ccccc12
MIC [1]: 8 µg/mL (≈ 17.9 µM)
EC50 [2]: 12 µg/mL (≈ 26.8 µM)
MIC [3]: 4 µg/mL (≈ 8.94 µM)
MIC [4]: > 32 µg/mL
MIC [5]: 16 µg/mL (≈ 35.8 µM)
MIC [6]: 4 µg/mL (≈ 8.94 µM)
MIC [7]: 8 µg/mL (≈ 17.9 µM)
MIC [8]: 8 µg/mL (≈ 17.9 µM)
MIC [9]: 8 µg/mL (≈ 17.9 µM)
Drug metabolism [10]: Metabolite_Detected
solubility [11]: Soluble
MIC [12]: 16 µg/mL (≈ 35.8 µM)
MIC [13]: 8 µg/mL (≈ 17.9 µM)
MIC [14]: > 32 µg/mL
Drug metabolism [15]: Metabolite_Detected
MIC [16]: 8 µg/mL (≈ 17.9 µM)
MIC [17]: 16 µg/mL (≈ 35.8 µM)
MIC [18]: 16 µg/mL (≈ 35.8 µM)
EC50 [19]: 4 µg/mL (≈ 8.94 µM)
